# The source made the active and inactive calls. No cut-off for these calls is given here.
# Tests used:
# [1] = test system: Human alphaherpesvirus 2; experiment: Inhibitory activity against HSV-2 in vero cells; type: functional, herpes simplex virus; settings: Human alphaherpesvirus 2, Vero; read-out: ED50 (the source's name)
# In short: (§1)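 Plaque-elimination assay. Cells were infected with 50–100 PFU of HSV-1 (KOS) or HSV-2 (186 or plaque-purified 186 stocks, 333, G) and adsorbed for 1 h, then overlaid with 0.5% FCS medium ± compound, in duplicate. After 2 days, wells were crystal-violet stained and plaques counted by eye; ED50 was taken from a sigmoidal nonlinear fit.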
# [2] = test system: Vero; experiment: In vitro cytotoxic concentration in vero cells.; type: functional; settings: Chlorocebus sabaeus
# In short: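 Vero cell replication was measured by sulforhodamine B dye binding after 2 days of continuous compound exposure. CC50 is the concentration giving 50% inhibition relative to untreated control, calculated by nonlinear regression with a sigmoidal fit to dose-response data.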
# [3] = test system: Human alphaherpesvirus 1; experiment: Inhibitory activity against HSV-1 in vero cells; type: functional, herpes simplex virus; settings: Human alphaherpesvirus 1, Vero; read-out: ED50 (the source's name); in short: as §1
# [4] = Therapeutic index (vero CC50/ED50) against HSV-1; settings: herpes simplex virus, Vero cells; read-out: TI
# In short: (§2)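 Selectivity (TI) was calculated as Vero CC50 (SRB assay, 2 days continuous treatment) divided by plaque-reduction ED50 against the given HSV strain in Vero cells, using 50–100 PFU inoculum and a 2-day incubation.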
# [5] = Therapeutic index (vero CC50/ED50) against HSV-2; settings: herpes simplex virus, Vero cells; read-out: TI; in short: as §2
# [6] = test system: Human alphaherpesvirus 1; experiment: Inhibitory activity against HSV-1 in vero cells; NA= not active; type: functional, organism-based; settings: herpes simplex virus; in short: as §1
# [7] = test system: Human alphaherpesvirus 2; experiment: Inhibitory activity against HSV-2 in vero cells; NA= not active; type: functional, organism-based; settings: herpes simplex virus; in short: as §1
# [8] = test system: herpes simplex virus; experiment: Anti-HSV activity against HSV-2 (333) strain; type: functional; in short: as §1
# [9] = test system: herpes simplex virus; experiment: Anti-HSV activity against HSV-2 (186, c4) strain; type: functional; in short: as §1
# [10] = Therapeutic index against HSV-2 (333); settings: herpes simplex virus; read-out: TI; in short: as §2
# [11] = test system: herpes simplex virus; experiment: Anti-HSV activity against HSV-2 (186, c2) strain; type: functional; in short: as §1
# [12] = test system: herpes simplex virus; experiment: Anti-HSV activity against HSV-1 (KOS) strain; type: functional; in short: as §1
# [13] = test system: herpes simplex virus; experiment: Anti-HSV activity against HSV-2 (186) strain; type: functional; in short: as §1
# [14] = Therapeutic index against HSV-2 (186, c2); settings: herpes simplex virus; read-out: TI; in short: as §2
# [15] = Therapeutic index against HSV-2 (186, c4); settings: herpes simplex virus; read-out: TI; in short: as §2
# [16] = Therapeutic index against HSV-2 (G); settings: herpes simplex virus; read-out: TI; in short: as §2
# [17] = Therapeutic index against HSV-1 (KOS); settings: herpes simplex virus; read-out: TI; in short: as §2
# [18] = test system: herpes simplex virus; experiment: Anti-HSV activity against HSV-2 (G) strain; type: functional; in short: as §1
# [19] = Therapeutic index (vero CC50/ED50) against HSV-2; NA= not active; settings: herpes simplex virus; in short: as §2
# [20] = test system: Human alphaherpesvirus 1; experiment: Inhibitory activity against HSV-1 in vero cells; NA= not active at 100 uM; type: functional, organism-based; settings: herpes simplex virus; in short: as §1
# [21] = test system: Human alphaherpesvirus 2; experiment: Inhibitory activity against HSV-2 in vero cells; NA= not active, at 50 uM no toxicity; type: functional, organism-based; settings: herpes simplex virus; in short: as §1
SMILES,EC50 [1] [µM],EC50 [3] [µM],CC50 [2] [µM],selectivity ratio [4],other results
Nc1nc2c(ncn2COCCO)c(=O)[nH]1 [ACYCLOVIR],2.5,0.5,> 400,> 800,selectivity ratio [5]: > 160
Cc1cc(O)c2c(=O)c3cccc(Cl)c3[nH]c2c1,,,13,,ED50 [6]: inactive; ED50 [7]: inactive
COc1cccc2c(O)c3c(O)cc(O)cc3nc12,0.6,2.2,30,13,ED50 [8]: 0.7 µM; ED50 [9]: 1.2 µM; selectivity ratio [10]: 43; ED50 [11]: 0.6 µM; ED50 [12]: 2.2 µM; ED50 [13]: 0.6 µM; selectivity ratio [14]: 50; selectivity ratio [15]: 25; selectivity ratio [16]: 60; selectivity ratio [17]: 14; ED50 [18]: 0.5 µM; selectivity ratio [5]: 50
O=c1c2cccc(Cl)c2[nH]c2cc(O)cc(O)c12,> 30,4,60,13,TI [19]: Not Active
O=c1c2cccc(Cl)c2[nH]c2cc3ccccc3c(O)c12,,,> 100,,ED50 [20]: inactive
COc1cc(O)c2c(O)c3cccnc3nc2c1,,,5.5,,ED50 [21]: inactive
O=C(O)CP(=O)(O)O [FOSFONET],,240,3500,29,
O=c1c2ccc(Cl)cc2[nH]c2cc(O)cc(O)c12,,10,29,3,TI [19]: Not Active
O=c1c2ccccc2[nH]c2cc(O)cc(O)c12,,45,68,1.5,
O=c1c2c(O)cc(O)cc2[nH]c2cccc(Cl)c12,,10,70,7,
Cc1cccc2c(O)c3c(O)cc(O)cc3nc12,15,8,32,4,selectivity ratio [5]: 2.1
O=c1c2cc(Cl)ccc2[nH]c2cc(O)cc(O)c12,15,16,52,3.5,selectivity ratio [5]: 3.5

# More lines, main results first:
EC50 [1] [µM],EC50 [3] [µM],SMILES,CC50 [2] [µM],selectivity ratio [4],other results
> 50,,COc1cc(O)c2c(O)c3cccc(OC)c3nc2c1,> 50,,
> 50,> 100,COc1cc(O)c2c(=O)c3cccc(Cl)c3n(C)c2c1,> 100,,
,44,Cc1cccc2nc3cc(O)cc(O)c3c(O)c12,60,1.4,
> 10,,COc1cc(O)c2c(O)c3cc(OC)ccc3nc2c1,> 50,,
,15,Oc1cc(O)c2c(O)c3cc(O)ccc3nc2c1,40,2.7,
,> 50,COc1cc(O)c2c(=O)c3cccc(Cl)c3[nH]c2c1,> 100,,ED50 [7]: inactive
20,12,Oc1cc(O)c2c(O)c3cc(Cl)cc(Cl)c3nc2c1,> 100,> 5,selectivity ratio [5]: > 8.3
< 10,,COc1cc(O)c2c(O)c3cc(O)ccc3nc2c1,25,,
> 30,> 50,Cn1c2cc(O)cc(O)c2c(=O)c2cccc(Cl)c21,50,,
